Laboratory results: ChEMBL document CHEMBL1153820, “Novel derivatives of pyridylbenzo[b]thiophene-2-carboxamides and benzo[b]thieno[2,3-c]naphthyridin-2-ones: minor structural variations provoke major differences of antitumor action mechanisms” (J Med Chem, 2009)
Activity calls are given as the source filed them. No cut-off for these calls is given here.

What was measured:
[1] = tested on: Calf thymus DNA; assay: Binding affinity to calf thymus DNA assessed as change in melting temperature at [compound]/[polynucleotide] ratio of 0.3 at pH 7.0; assay type: nucleic-acid assay; details: Bos taurus
Summary of the method: (§1)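 Thermal denaturation of ct-DNA (sonicated, filtered, concentration as phosphate) alone and with compound in Na cacodylate buffer pH 7.0, I = 0.05 mol dm-3. Absorbance at 260 nm followed versus temperature, ligand absorbance subtracted, scale normalized. Tm is the transition midpoint, from the first-derivative maximum or by tangent method. ΔTm = Tm(complex) − Tm(free DNA). Mean of at least two runs, error ±0.5 °C.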

[2] = tested on: Calf thymus DNA; assay: Binding affinity to calf thymus DNA at pH 7.0 by UV/Visible spectroscopy; assay type: nucleic-acid assay; details: Bos taurus
Summary of the method: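 UV/vis titration: portions of ct-DNA (as phosphate) added to compound (c = 1.2 × 10-5 mol dm-3). Na cacodylate buffer pH 7.0, I = 0.05 mol dm-3; change followed at λmax 314 nm. Ks and n from Scatchard equation by nonlinear least-squares fitting.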

[3] = tested on: Calf thymus DNA; assay: Binding affinity to calf thymus DNA at pH 7.0 by fluorimetric titration method; assay type: nucleic-acid assay; details: Bos taurus
Summary of the method: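 Fluorimetric titration: ct-DNA portions added to compound at about tenfold lower concentration than in UV/vis, absorbance below 0.05 at excitation. Emission 350–550 nm in Na cacodylate buffer pH 7.0, I = 0.05 mol dm-3. log Ks from Scatchard fitting (nonlinear least squares) at fixed n = 0.2.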

[4] = tested on: Calf thymus DNA; assay: Binding affinity to calf thymus DNA assessed as change in melting temperature at [compound]/[polynucleotide] ratio of 0.5 at pH 7.0; assay type: nucleic-acid assay; details: Bos taurus; summary of the method: as §1
[5] = tested on: Calf thymus DNA; assay: Binding affinity to calf thymus DNA minor groove assessed as change in DNA spectrum by CD spectroscopy; assay type: nucleic-acid assay; details: Bos taurus
[6] = tested on: NCI-H460; assay: Growth inhibition of human H460 cells after 72 hrs by MTT method; assay type: functional, cell-based; details: NCI-H460, 72 h
Summary of the method: (§2)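 Cells in DMEM with 10% FBS, 2 mM L-glutamine, penicillin/streptomycin, 37 °C, 5% CO2. Seeded at 1 × 10^4 to 3 × 10^4 cells/mL. Compound given as five 10-fold dilutions (10-8–10-4 M, DMSO under 1%) for 72 h, then MTT read-out. Quadruplicate, three experiments. IC50 by linear regression between concentrations bracketing 50% growth; top concentration reported as ">" when not reached.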

[7] = tested on: HeLa; assay: Growth inhibition of human HeLa cells after 72 hrs by MTT method; assay type: functional, cell-based; summary of the method: as §2
[8] = tested on: MIA PaCa-2; assay: Growth inhibition of human MIAPaCa2 cells after 72 hrs by MTT method; assay type: functional, cell-based; details: MIA PaCa-2, 72 h; summary of the method: as §2
[9] = tested on: SW-620; assay: Growth inhibition of human SW620 cells after 72 hrs by MTT method; assay type: functional, cell-based; details: SW-620, 72 h; summary of the method: as §2
[10] = tested on: MCF7; assay: Growth inhibition of human MCF7 cells after 72 hrs by MTT method; assay type: functional, cell-based; details: MCF7, 72 h; summary of the method: as §2
[11] = tested on: MIA PaCa-2; assay: Cell cycle arrest in human MIAPaCa2 cells assessed as accumulation at subG1 phase at 5 uM after 24 hrs by flow cytometry; assay type: functional
Summary of the method: (§3)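 MiaPaCa-2 cells (2 × 10^5/well) seeded, compound (5 μM) added after 24 h, exposed 24 or 48 h. Attached and floating cells pooled, fixed in 70% ethanol, stained with propidium iodide 50 μg/mL plus RNase A. 20 000 events by flow cytometry; phase percentages (sub-G1 taken as apoptotic) from DNA histograms. Duplicates, repeated at least twice.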

[12] = tested on: MIA PaCa-2; assay: Cell cycle arrest in human MIAPaCa2 cells assessed as accumulation at G1/G0 phase at 5 uM after 24 hrs by flow cytometry; assay type: functional; summary of the method: as §3
[13] = tested on: MIA PaCa-2; assay: Cell cycle arrest in human MIAPaCa2 cells assessed as accumulation at S phase at 5 uM after 24 hrs by flow cytometry; assay type: functional; summary of the method: as §3
[14] = tested on: MIA PaCa-2; assay: Cell cycle arrest in human MIAPaCa2 cells assessed as accumulation at G2/M phase at 5 uM after 24 hrs by flow cytometry; assay type: functional; summary of the method: as §3
[15] = tested on: MIA PaCa-2; assay: Cell cycle arrest in human MIAPaCa2 cells assessed as accumulation at subG1 phase at 5 uM after 48 hrs by flow cytometry; assay type: functional; summary of the method: as §3
[16] = tested on: MIA PaCa-2; assay: Cell cycle arrest in human MIAPaCa2 cells assessed as accumulation at G1/G0 phase at 5 uM after 48 hrs by flow cytometry; assay type: functional; summary of the method: as §3
[17] = tested on: MIA PaCa-2; assay: Cell cycle arrest in human MIAPaCa2 cells assessed as accumulation at S phase at 5 uM after 48 hrs by flow cytometry; assay type: functional; summary of the method: as §3
[18] = tested on: MIA PaCa-2; assay: Cell cycle arrest in human MIAPaCa2 cells assessed as accumulation at G2/M phase at 5 uM after 48 hrs by flow cytometry; assay type: functional; summary of the method: as §3
[19] = species on record: Bos taurus; assay: Inhibition of calf thymus topoisomerase 1-mediated DNA relaxation assessed as induction of plasmid DNA nicking at 200 uM by gel electrophoresis
Summary of the method: (§4)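 Supercoiled pCI plasmid (0.8 μg) with calf thymus topoisomerase I (6 U) ± compound (200 μM) in Tris-HCl pH 7.5, 175 mM KCl, 5 mM MgCl2, 0.1 mM EDTA, 2.5% glycerol; 37 °C, 30 min. Stopped with SDS, then proteinase K and phenol/chloroform extraction. Samples run on 1% agarose with and without 0.5 μg/mL ethidium bromide to resolve nicked, supercoiled and relaxed forms; UV visualization.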

[20] = tested on: MIA PaCa-2; assay: Induction of cell shape disruption in human MIAPaCa2 cells at 5 uM after 24 hrs by immunofluorescence spectroscopy; assay type: functional, cell-based
Summary of the method: (§5)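 MiaPaCa-2 cells (2 × 10^5) grown overnight on coverslips, then exposed to 5 μM compound for 24 h. Fixed in 4% formaldehyde, permeabilized with 0.1% Triton X-100, blocked with 4% FCS. Stained with mouse anti-α-tubulin (1/200, 2 h) and FITC anti-mouse secondary (1/500, 1 h). Nuclei stained with DAPI 100 ng/mL; fluorescence microscopy at 400×.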

[21] = tested on: MIA PaCa-2; assay: Induction of tubulin network disruption in human MIAPaCa2 cells at 5 uM after 24 hrs by immunofluorescence spectroscopy; assay type: functional, cell-based; summary of the method: as §5
[22] = tested on: MIA PaCa-2; assay: Induction of multinucleation in human MIAPaCa2 cells at 5 uM after 24 hrs by DAPI staining; assay type: functional, cell-based; summary of the method: as §5
[23] = tested on: MIA PaCa-2; assay: Induction of nuclear fragmentation in human MIAPaCa2 cells at 5 uM after 24 hrs by DAPI staining; assay type: functional, cell-based; summary of the method: as §5
[24] = tested on: MIA PaCa-2; assay: Induction of apoptosis in human MIAPaCa2 cells by flow cytometry; assay type: functional, cell-based; summary of the method: as §3
[25] = species on record: Bos taurus; assay: Inhibition of calf thymus topoisomerase 1-mediated DNA relaxation assessed as induction of plasmid DNA nicking at 100 uM by gel electrophoresis
Summary of the method: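 Purified calf thymus topoisomerase I (6 U) was incubated with negatively supercoiled pCI plasmid (0.8 μg), with or without compound, in Tris-HCl relaxation buffer (pH 7.5, 175 mM KCl, 5 mM MgCl2) at 37 °C for 30 min. The reaction was stopped with SDS and proteinase K, then phenol-extracted. Samples were split onto 1% agarose gels with and without ethidium bromide to separate nicked, supercoiled and relaxed forms, and read under UV.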

[26] = tested on: Calf thymus DNA; assay: Binding affinity to calf thymus DNA assessed as decrease in DNA bands at 245 nm and 280 nm wavelength by CD spectroscopy; assay type: nucleic-acid assay; details: Bos taurus
[27] = species on record: Bos taurus; assay: Inhibition of calf thymus topoisomerase 1-mediated DNA relaxation at 200 uM by gel electrophoresis; summary of the method: as §4

| Structure (SMILES) | ΔTm [1] [°C] | ΔTm [4] [°C] | IC50 [6] [µM] | IC50 [7] [µM] | IC50 [8] [µM] | IC50 [9] [µM] | IC50 [10] [µM] | Activity [11] [%] | Activity [12] [%] | Activity [13] [%] | Activity [14] [%] | Activity [15] [%] | Activity [16] [%] | Activity [17] [%] | Activity [18] [%] | also measured |
| --- | --- | --- | --- | --- | --- | --- | --- | --- | --- | --- | --- | --- | --- | --- | --- | --- |
| Cl.O=C(Nc1ccc(C2=NCCN2)cn1)c1sc2ccccc2c1Cl | 1.3 | 2.1 | 1 | 1.5 | 1 | 1 | 1.8 | 3.2 | 37.7 | 41.6 | 20.7 | 4.9 | 52.3 | 32.6 | 15.1 | log Ks [2]: 5.7; log Ks [3]: 5.6; Activity [5]: Active; Activity [19]: inactive |
| Cl.O=C(Nc1ccc(C2=NCCN2)nc1)c1sc2ccccc2c1Cl | 0 | 0.9 | 1.3 | 1 | 1.6 | 1.3 | 4 | 18.5 | 17.5 | 16 | 66.5 | 36 | 23.14 | 26 | 50.9 | Activity [20]: Active; Activity [21]: Active; Activity [22]: Active; Activity [23]: Active; Activity [24]: Active |
| O=C(Nc1ccncc1)c1sc2ccccc2c1Cl |  |  | 68 | 2 | 38 | 38 | 51 |  |  |  |  |  |  |  |  |  |
| CC[C@@]1(O)C(=O)OCc2c1cc1n(c2=O)Cc2cc3ccccc3nc2-1 |  |  |  |  |  |  |  |  |  |  |  |  |  |  |  | Activity [25]: Active |
| Cl.O=c1[nH]c2ncc(C3=NCCN3)cc2c2c1sc1ccccc12 | 6.6 | 8.7 | 1 | 1.7 | 1 | 0.6 | 1.6 | 2 | 38.9 | 41.5 | 19.7 | 1.7 | 52.8 | 33.2 | 14.1 | log Ks [3]: 6.44; Activity [26]: Active; Activity [19]: inactive; Activity [27]: Active |
| N=C(N)c1ccc(-c2cc3ccc(C(=N)N)cc3[nH]2)cc1 |  |  |  |  |  |  |  |  |  |  |  |  |  |  |  | Activity [25]: inactive |
| N#Cc1cnc2[nH]c(=O)c3sc4ccccc4c3c2c1 |  |  | > 100 | 7 | 12 | 22 | 45 |  |  |  |  |  |  |  |  |  |
| O=c1[nH]c2ccncc2c2c1sc1ccccc12 |  |  | > 100 | 14 | 7 | 6 | > 100 |  |  |  |  |  |  |  |  |  |
| N#Cc1ccc(NC(=O)c2sc3ccccc3c2Cl)nc1 |  |  | 59 | 2 | 8 | 20 | 20 |  |  |  |  |  |  |  |  |  |
